The experiment addresses Amyloid-beta precursor protein (Homo sapiens, UniProt P05067). Nature of the experiment: Displacement of [125I]IMPY from beta-amyloid plaques in Alzheimer's disease patient brain homogenate. Format: tissue-based. The procedure, abridged: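 Test compound was added at 10^-5–10^-10 M, serially diluted in PBS containing 0.1% BSA. Nonspecific binding was defined with 600 nM unlabeled IMPY. Incubation was 37 °C for 2 h, followed by GF/B vacuum filtration, PBS washes and γ counting. Ki came from nonlinear regression.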

Sequence of Amyloid-beta precursor protein (P05067 whole entry): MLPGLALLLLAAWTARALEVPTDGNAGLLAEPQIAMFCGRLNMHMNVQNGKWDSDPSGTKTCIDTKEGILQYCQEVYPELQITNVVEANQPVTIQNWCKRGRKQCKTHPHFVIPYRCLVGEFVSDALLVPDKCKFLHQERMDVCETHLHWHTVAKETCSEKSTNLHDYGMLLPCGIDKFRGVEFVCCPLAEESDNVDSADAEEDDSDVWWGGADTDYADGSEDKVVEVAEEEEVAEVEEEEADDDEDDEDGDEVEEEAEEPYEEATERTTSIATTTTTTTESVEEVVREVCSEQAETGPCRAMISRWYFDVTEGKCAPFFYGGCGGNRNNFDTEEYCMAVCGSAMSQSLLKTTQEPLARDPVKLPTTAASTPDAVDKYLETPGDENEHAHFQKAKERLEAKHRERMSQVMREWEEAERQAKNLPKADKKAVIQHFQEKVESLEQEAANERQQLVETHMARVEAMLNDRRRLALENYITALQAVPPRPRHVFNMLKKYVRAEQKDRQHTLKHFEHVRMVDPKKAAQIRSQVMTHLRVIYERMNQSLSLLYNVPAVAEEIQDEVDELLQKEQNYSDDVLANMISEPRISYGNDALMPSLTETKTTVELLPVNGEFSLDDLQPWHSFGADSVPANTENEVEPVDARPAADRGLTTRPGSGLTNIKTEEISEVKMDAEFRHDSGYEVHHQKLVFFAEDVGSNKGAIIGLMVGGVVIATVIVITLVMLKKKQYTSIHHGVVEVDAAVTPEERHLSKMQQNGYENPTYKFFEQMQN

The term Ki denotes the equilibrium dissociation constant of an inhibitor or competing ligand from its target. A higher Ki goes with a looser hold on the target. Take `CN(C)c1ccc2nc(-c3ccc(F)cc3)sc2c1`: the Ki was 3.8 nM.

The values are drawn from ChEMBL document CHEMBL1154674, “Synthesis and evaluation of three 18F-labeled aminophenylbenzothiazoles as amyloid imaging agents” (J Med Chem, 2009).
